Measured values from different studies.
Each line is one published result; the experiments were not run side by side.
FLT3 D835Y: Receptor-type tyrosine-protein kinase FLT3 (FLT3, Homo sapiens, UniProt P36888, D835Y)
FLT3: Receptor-type tyrosine-protein kinase FLT3 (FLT3, Homo sapiens, UniProt P36888)
FLT3 N841I: Receptor-type tyrosine-protein kinase FLT3 (FLT3, Homo sapiens, UniProt P36888, N841I)

SMILES | target | effect on | mode | technique | concentration | endpoint | value
C[C@H]1CC[C@H](n2c3cnccc3c3cnc(Nc4ccc5c(n4)CCN(C(=O)CO)C5)nc32)CC1 | FLT3 D835Y | cell-free assay | – | – | 1 µM | remaining signal | 1%
CC#CC(=O)N1CCC[C@H]1c1nc(-c2ccc(C(=O)Nc3ccccn3)cc2)c2c(N)nccn12 | Receptor-type tyrosine-protein kinase FLT3 (FLT3, Homo sapiens, UniProt P36888, D835V) | enzyme activity | inhibitor | – | 1 µM | inhibition | 1%
Cc1n[nH]c2ccc3nc(-c4ccc(C(=O)NCCN(C)C)cc4F)c4c(c3c12)CCCC4 | FLT3 | enzyme activity | inhibitor | radiometric | 0.5 µM | remaining activity | 22%
C[C@]1(O)CCCN(c2nc(Nc3ccc(S(=O)(=O)N[C@H]4CC[C@H](CN5CCN(c6ccc(C7CCC(=O)NC7=O)cc6F)CC5)CC4)cc3F)ncc2C(F)(F)F)C1 (stereo partly drawn) | FLT3 N841I | binding | – | competition with immobilised ligand | 1 µM | remaining binding | 72%
COc1ccc2oc(-c3ccc4nc(N)oc4c3)c/c(=N\c3ccccc3NC(=O)CCN)c2c1 | FLT3 | binding | – | – | 1 µM | remaining binding | 108%
C=CC(=O)N1CCC([C@@H]2CCNc3c(C(N)=O)c(-c4ccc(Oc5ccccc5)cc4)nn32)CC1 | Receptor-type tyrosine-protein kinase FLT3 (FLT3, Homo sapiens, UniProt P36888, ITD) | enzyme activity | inhibitor | – | 1 µM | inhibition | 5%
C1=C/COCc2cc(ccc2OCCN2CCCC2)Nc2nccc(n2)-c2cccc(c2)COC/1 | FLT3 N841I | binding | – | – | 0.1 µM | remaining binding | 4.3%
Cc1ccc(NC(=O)c2ccnc(C(F)(F)F)c2)cc1-c1cc(OCCO)nc(N2CCOCC2)c1 | FLT3 N841I | binding | – | – | 1 µM | remaining binding | 82%
O=C1C=C(Nc2ccc(OCc3cn(Cc4ccc(Cl)c(Cl)c4)nn3)cc2)C(=O)c2ccccc21 | FLT3 | enzyme activity | inhibitor | radiometric | 10 µM | inhibition | -21%
CCCCC(=O)Nc1ccc(-c2ccc3ncn(CCC)c(=O)c3c2)cn1 | FLT3 D835Y | binding | – | competition with immobilised ligand | 0.5 µM | remaining binding | 96%
CN1CCN(C(=O)c2ccc(NC(=O)Nc3ccc(N(C)c4ccnc(Nc5ccc(CS(C)(=O)=O)cc5)n4)cc3)cc2)CC1 | Receptor-type tyrosine-protein kinase FLT3 (FLT3, Homo sapiens, UniProt P36888, K663Q) | binding | – | – | 1 µM | remaining binding | 0%
CN(C)C(=O)c1cc2cnc(Nc3ccc(-c4ccc5c(=O)cc(N6CCOCC6)oc5c4)cc3)nc2n1C1CCCC1 | FLT3 | binding | – | competition with immobilised ligand | 1 µM | remaining binding | 3.9%
C#Cc1cc(-c2cc(Nc3nc(N[C@@H](C)c4ccc(F)cn4)ncc3Cl)n[nH]2)ccc1C=O | FLT3 | enzyme activity | inhibitor | – | 0.2 µM | inhibition | 98.8%
COc1ccc2[nH]c3c4[nH]c5ccc(OC)cc5c4c4c(c3c2c1)C(=O)NC4=O | FLT3 D835Y | binding | – | – | 1 µM | remaining binding | 16%
C[C@]1(O)CCCN(c2nc(Nc3ccc(S(=O)(=O)N[C@H]4CC[C@H](CN5CCN(c6ccc(C7CCC(=O)NC7=O)cc6F)CC5)CC4)cc3Cl)ncc2C(F)(F)F)C1 (stereo partly drawn) | FLT3 N841I | binding | – | competition with immobilised ligand | 1 µM | remaining binding | 68%
